Published values gathered from unrelated publications.
Lines come from different studies, so protocols differ.
Target: Serine/threonine-protein kinase MARK1 (MARK1, Homo sapiens, UniProt Q9P0L2)

Structure (SMILES)	effect on	action	technique	tested at	quantity	result
Cc1ncc([N+](=O)[O-])n1C(=NO)c1ccccc1C(F)(F)F	enzyme activity	inhibitor	–	10 µM	inhibition	34.2%
Cc1cc(NC(=O)c2cccc3cc(-c4cccc5[nH]nc(N)c45)ccc23)ccc1F	enzyme activity	inhibitor	–	0.1 µM	activity vs control	133%
COc1cc2c(N3CCN(C(=O)Nc4ccc(OC(C)C)cc4)CC3)ncnc2cc1OCCCN1CCCCC1	cell-free assay	–	–	0.5 µM	remaining signal	89.9%
COc1cc(/C=C/C(=O)CC(=O)/C=C/c2ccc(O)c(OC)c2)ccc1O	enzyme activity	inhibitor	–	1 µM	activity vs control	79%
Cc1nn(CC(F)(F)F)cc1Nc1ncc(C2CC2)c(NCc2ccc(S(N)(=O)=O)cc2)n1	enzyme activity	inhibitor	radiometric	1 µM	remaining activity	108%
CCC(=O)N[C@H]1CC[C@@H](C(=O)N(C)c2ccc(-c3nc4ccccc4o3)cc2)C1	cell-free assay	–	competition with immobilised ligand	1 µM	remaining binding	100%
Brc1cnc(Nc2cccc(CN3CCOCC3)c2)nc1NCCc1c[nH]cn1	enzyme activity	inhibitor	radiometric	1 µM	remaining activity	-3%
CC(=O)C1=C(C)N(c2cccc(C(F)(F)F)c2)C(=O)N[C@@H]1c1ccc(C#N)nc1	cell-free assay	–	competition with immobilised ligand	1 µM	remaining binding	100%
COc1cc2ncnc(Nc3ccc(F)c(Cl)c3)c2cc1OCCCN1CCOCC1	cell-free assay	–	–	0.5 µM	remaining signal	116%
FC(F)c1nc2ccccc2n1-c1nc(N2CCOCC2)nc(N2CCOCC2)n1	enzyme activity	inhibitor	–	10 µM	remaining activity	106%
O=C(NCCCNc1ccnc(Nc2cccc(NC(=O)N3CCCC3)c2)n1)C1CCC1	enzyme activity	inhibitor	radiometric	1 µM	remaining activity	72%
COc1cc2ncnc(Nc3ccc(Oc4ccccc4)cc3C)c2cc1OC	enzyme activity	inhibitor	–	1 µM	inhibition	8%
Cc1nn(CC(F)(F)F)cc1Nc1ncc(Br)c(NCc2ccc(S(N)(=O)=O)cc2)n1	enzyme activity	inhibitor	radiometric	1 µM	remaining activity	90%
CCN(CC)CCNC(=O)c1c(C)[nH]c(/C=C2\C(=O)Nc3ccc(F)cc32)c1C	enzyme activity	inhibitor	–	0.3 µM	inhibition	50%
CSc1nc(C)c(-c2ccnc(Nc3ccc(N4CCOCC4)cc3)c2)[nH]1	enzyme activity	inhibitor	–	10 µM	inhibition	20.1%
C[C@H](c1ccnc(Nc2nc3ccc(-c4cc(N(C)C)ncn4)cc3[nH]2)c1)N1CCN(C(=O)CC(F)(F)F)CC1	cell-free assay	–	competition with immobilised ligand	0.1 µM	remaining binding	100%

Structure (SMILES)	effect on	action	technique	tested at	quantity	result
O=C1NC(=O)c2cc(Nc3ccc(F)cc3)c(Nc3ccc(F)cc3)cc21	cell-free assay	–	–	0.5 µM	remaining signal	98.9%
Cc1ccc(Nc2nccc(N(C)c3ccc4c(C)n(C)nc4c3)n2)cc1S(N)(=O)=O	enzyme activity	inhibitor	–	10 µM	inhibition	26%
COc1cc(Nc2cnc(C#N)c(O[C@H](C)CN(C)C)n2)ncc1-c1cnn(C)c1	enzyme activity	inhibitor	radiometric	1 µM	remaining activity	95%
CCCCN(CCCC)C(=O)CN1C[C@@H](c2cc(OC)c3c(c2)OCO3)[C@H](C(=O)O)[C@H]1CC(C)(C)CCC	cell-free assay	–	competition with immobilised ligand	1 µM	remaining binding	88.7%
NS(=O)(=O)c1ccc(CNc2nc(Nc3cccc(NC(=O)N4CCCC4)c3)ncc2Br)cc1	enzyme activity	inhibitor	radiometric	1 µM	remaining activity	57%
CC/C(=N\NC(=O)NCc1cccc(O)c1)c1ccc(O)c(C)c1O	enzyme activity	inhibitor	–	0.1 µM	inhibition	-2.5%
CS(=O)(=O)N1CCCC(NC(=O)[C@H](CCC2CCCCC2)NC(=O)c2ccc(CNc3ncnc4c3nnn4-c3ccccc3)cc2)C1 (some centres unmarked)	cell-free assay	–	competition with immobilised ligand	0.1 µM	remaining binding	74%
Cc1nn(CC(F)(F)F)cc1Nc1ncc(Br)c(NCCc2cnc[nH]2)n1	enzyme activity	inhibitor	radiometric	1 µM	remaining activity	49%
CO[C@@H](C)c1c(Nc2ccc([C@@H](N(C)C(=O)C3CCS(=O)(=O)CC3)C(F)(F)F)cc2)cnc2cc(Cl)nn12	cell-free assay	–	competition with immobilised ligand	1 µM	remaining binding	81%
O=C(NCCCNc1nc(Nc2cccc(CN3CCOCC3)c2)ncc1C1CC1)C1CCC1	enzyme activity	inhibitor	radiometric	1 µM	remaining activity	-5%
C[S+]([O-])c1ccc(-c2nc(-c3ccncc3)c(-c3ccc(F)cc3)[nH]2)cc1 (centres unmarked)	cell-free assay	–	–	0.5 µM	remaining signal	105%
Cc1nn(CC(F)(F)F)cc1Nc1nccc(NCc2ccc(S(N)(=O)=O)cc2)n1	enzyme activity	inhibitor	radiometric	1 µM	remaining activity	107%
Cc1cc(C)c(-n2ccn3nc(-c4cccnc4)cc23)cc1NC(=O)c1cc(C#N)cc(S(F)(F)(F)(F)F)c1	cell-free assay	–	competition with immobilised ligand	0.1 µM	remaining binding	96.7%
CNC(=O)c1cc(Oc2ccc(NC(=O)Nc3ccc(Cl)c(C(F)(F)F)c3)cc2)ccn1	enzyme activity	inhibitor	–	0.3 µM	inhibition	9%
CSc1cccnc1N1CCN(Cc2nc3ccccc3[nH]2)CC1	cell-free assay	–	competition with immobilised ligand	1 µM	remaining binding	100%
FC(F)(F)Oc1cccc(-c2cnc3ccc(-c4ccncc4)nn23)c1	enzyme activity	inhibitor	radiometric	1 µM	activity vs control	92%
